{"source": "paper PMC4333497", "about": "(British Journal of Cancer, 2015)", "key": {"[1]": {"tested_on": "patients with advanced solid tumours", "assay": "Dose-limiting toxicities and MTD/RP2D determination", "assay_type": "in vivo, human", "procedure,_shortened": "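Oral capsules, once or twice weekly, in 28-day cycles under fasting conditions. Cohorts had at least three patients. A DLT was any clinically relevant AE or abnormal laboratory value in the first 28 days. A Bayesian logistic regression model with escalation with overdose control estimated the posterior probability of DLT at each dose level from cycle 1 data. MTD/RP2D was set from the model plus safety review by investigators.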"}, "[2]": {"assay": "Plasma pharmacokinetics of HSP990 after oral dosing", "assay_type": "in vivo, human", "conditions": "for AUClast: day 22; for Cmax: steady state", "procedure,_shortened": "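Oral dosing 30 min after a light breakfast, then a 3-h fast, with meal timing recorded. Plasma was assayed centrally by validated LC-MS/MS and analysed non-compartmentally. Day effect was tested by ANCOVA on log-transformed AUC and Cmax with a linear mixed-effect model.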"}, "dogs": {"tested_on": "dogs", "conditions": "preclinical pharmacology studies, ref Novartis, 2012; cited from earlier work"}, "HSP70": {"tested_on": "HSP70", "assay": "HSP70 levels in PBMCs by ELISA", "assay_type": "in vivo, human"}, "advanced solid tumours [3]": {"tested_on": "advanced solid tumours", "assay": "FDG-PET metabolic response", "assay_type": "in vivo, human", "procedure,_shortened": "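FDG-PET was done at screening/baseline, on day 10 of cycle 1 and on day 2 of cycle 3. Maximum SUV was summed across all target lesions (sSUVmax). A reduction of ⩾25% counted as objective metabolic response and an increase of ⩾25% as progression. Any new PET lesion counted as metabolic progression.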"}, "[4]": {"conditions": "rat model; preclinical; cited from earlier work"}, "[5]": {"tested_on": "patients with advanced solid tumours", "assay": "Safety: adverse events graded by NCI CTCAE version 3.0 in phase I study", "assay_type": "in vivo, human", "procedure,_shortened": "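Toxicity was graded by NCI CTCAE v3.0 during oral dosing in 28-day cycles. Assessments covered physical and neurological examination, vital signs, weight, performance status, and AEs/SAEs. Haematology, coagulation, biochemistry and urinalysis were done at baseline, on day 1 of every cycle, at the last visit and when clinically indicated. ECGs were done on day 1 of each cycle. ECHO/MUGA was done at baseline, at the end of cycles 2–4, then every other month. Data were summarised descriptively.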"}, "advanced solid tumours [6]": {"tested_on": "advanced solid tumours", "assay": "Tumour response according to RECIST version 1.0", "assay_type": "in vivo, human", "procedure,_shortened": "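Tumours were assessed radiologically at baseline, at the end of every two 28-day cycles and at the end of treatment. Response was classified per RECIST version 1.0. Patients had at least one measurable lesion at entry and received oral capsules once or twice weekly until progression, unacceptable toxicity or withdrawal.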"}, "rats": {"tested_on": "rats", "conditions": "preclinical pharmacology studies, ref Novartis, 2012; cited from earlier work"}, "[7]": {"conditions": "all patients (N=64), two patients"}}, "note": "Entries after “also recorded” stand apart in the source; their conditions may differ."}
{"smiles": "COc1cccc(-c2cc(F)ccc2[C@H]2Cc3nc(N)nc(C)c3C(=O)N2)n1", "note": "[HSP990]", "values": [{"measurement": "Total no. of patients with DLTs", "setting": "[1]; 2.5 mg once weekly, 3 DLT evaluable patients", "value": 0}, {"measurement": "Total no. of patients with DLTs", "setting": "[1]; 5 mg once weekly, 5 DLT evaluable patients", "value": 0}, {"measurement": "Total no. of patients with DLTs", "setting": "[1]; 10 mg once weekly, 7 DLT evaluable patients", "value": 0}, {"measurement": "Total no. of patients with DLTs", "setting": "[1]; 20 mg once weekly, 6 DLT evaluable patients", "value": 0}, {"measurement": "Total no. of patients with DLTs", "setting": "[1]; 30 mg once weekly, 4 DLT evaluable patients", "value": 0}, {"measurement": "Number of DLTs encountered", "setting": "[1]; 50 mg once a week, 22 patients", "value": 5, "unit": "DLTs"}, {"measurement": "Total no. of patients with DLTs", "setting": "[1]; 50 mg once weekly, 22 DLT evaluable patients", "value": 4}, {"measurement": "Patients who experienced DLTs", "setting": "[1]; all dose levels and schedules", "value": "seven"}, {"measurement": "AUClast", "setting": "[2]; 25 mg twice-weekly", "value": 14200, "unit": "ng·h/mL"}, {"measurement": "Cmax", "setting": "[2]; 25 mg twice-weekly", "value": 232, "unit": "ng/mL"}, {"measurement": "AUClast", "setting": "[2]; 50 mg once-weekly", "value": 7959, "unit": "ng/mL"}, {"measurement": "Cmax", "setting": "[2]; 50 mg once-weekly", "value": 552, "unit": "ng/mL"}, {"measurement": "t1/2", "setting": "[2]; both dosing schedules", "value": "~20", "unit": "h"}, {"measurement": "Time to peak concentrations", "setting": "[2]; both dosing schedules, postdose", "value": "~3", "unit": "h"}, {"measurement": "Drug accumulation", "setting": "[2]; days 1 and 22 of cycle 1, multiple- or twice-weekly doses", "value": "no drug accumulation"}, {"measurement": "Apparent clearance", "setting": "[2]; oral", "value": "~6.4", "unit": "L/h"}, {"measurement": "Volume of distribution", "setting": "[2]; oral, apparent", "value": "~200", "unit": "L"}, {"measurement": "Doses at which tremors and ataxia were observed", "setting": "dogs", "value": "≥ 2", "unit": "mg/kg"}, {"measurement": "HSP70 induction in PBMCs", "setting": "HSP70; once-weekly administration, 2.5 to 60 mg", "value": "tended to increase with dose across the 5 mg weekly to 30 mg weekly dose groups"}, {"measurement": "HSP70 induction in PBMCs", "setting": "HSP70; twice-weekly administration, 25 mg", "value": "greater than that seen in once weekly 30 mg to 60 mg dose levels"}, {"measurement": "Patients with ⩾25% reduction in sSUVmax of target lesions", "setting": "advanced solid tumours [3]; 5 mg weekly", "value": 1, "unit": "patient"}, {"measurement": "Patients with ⩾25% reduction in sSUVmax of target lesions", "setting": "advanced solid tumours [3]; 25 mg twice weekly", "value": 3, "unit": "patients"}, {"measurement": "Patients with ⩾25% reduction in sSUVmax of target lesions", "setting": "advanced solid tumours [3]; 30 mg weekly", "value": 1, "unit": "patient"}, {"measurement": "Patients with ⩾25% reduction in sSUVmax of target lesions", "setting": "advanced solid tumours [3]; 50 mg weekly", "value": 6, "unit": "patients"}, {"measurement": "Complete metabolic response", "setting": "advanced solid tumours [3]; all patients", "value": "No complete metabolic response"}, {"measurement": "Distribution in brain tissues", "setting": "[4]", "value": "highly distributed in the brain tissues"}, {"measurement": "Total no. of patients who discontinue HSP990 (cause) beyond cycle 1", "setting": "[5]; 2.5 mg once weekly", "value": 0}, {"measurement": "Total no. of patients who discontinue HSP990 (cause) beyond cycle 1", "setting": "[5]; 5 mg once weekly", "value": 0}, {"measurement": "Total no. of patients who discontinue HSP990 (cause) beyond cycle 1", "setting": "[5]; 10 mg once weekly", "value": 0}, {"measurement": "Total no. of patients who discontinue HSP990 (cause) beyond cycle 1", "setting": "[5]; 20 mg once weekly", "value": "1 (digestive disorder)"}, {"measurement": "Description of grade ⩾3 drug-related AEs beyond cycle 1", "setting": "[5]; 25 mg twice weekly", "value": "Diarrhoea"}, {"measurement": "Grade ⩾3 drug-related AEs beyond cycle 1", "setting": "[5]; 25 mg twice weekly", "value": 2}, {"measurement": "Total no. of patients who discontinue HSP990 (cause) beyond cycle 1", "setting": "[5]; 25 mg twice weekly", "value": 0}, {"measurement": "Total no. of patients who discontinue HSP990 (cause) beyond cycle 1", "setting": "[5]; 30 mg once weekly", "value": 0}, {"measurement": "Grade ⩾3 drug-related AEs beyond cycle 1", "setting": "[5]; 50 mg once weekly", "value": 6}, {"measurement": "Description of grade ⩾3 drug-related AEs beyond cycle 1", "setting": "[5]; 60 mg once weekly", "value": "Diarrhoea"}, {"measurement": "Grade ⩾3 drug-related AEs beyond cycle 1", "setting": "[5]; 60 mg once weekly", "value": 3}, {"measurement": "Total no. of patients who discontinue HSP990 (cause) beyond cycle 1", "setting": "[5]; 60 mg once weekly", "value": "2 (diarrhoea)"}, {"measurement": "Adverse events requiring dose adjustment or study drug interruption, patients", "setting": "[5]; all patients (N=64)", "value": 30, "unit": "%"}, {"measurement": "Discontinued treatment for AEs of any causality, patients", "setting": "[5]; all patients (N=64)", "value": 14, "unit": "%"}, {"measurement": "Drug-related AE that led to study discontinuation, patients", "setting": "[5]; all patients (N=64)", "value": 11, "unit": "%"}, {"measurement": "Drug-related abdominal pain, patients", "setting": "[5]; all patients (N=64)", "value": 16, "unit": "%"}, {"measurement": "Drug-related anorexia, patients", "setting": "[5]; all patients (N=64)", "value": 25, "unit": "%"}, {"measurement": "Drug-related diarrhoea, patients", "setting": "[5]; all patients (N=64)", "value": 73, "unit": "%"}, {"measurement": "Drug-related dizziness, patients", "setting": "[5]; all patients (N=64)", "value": 19, "unit": "%"}, {"measurement": "Drug-related insomnia, patients", "setting": "[5]; all patients (N=64)", "value": 25, "unit": "%"}, {"measurement": "Drug-related nausea, patients", "setting": "[5]; all patients (N=64)", "value": 22, "unit": "%"}, {"measurement": "Drug-related tremor, patients", "setting": "[5]; all patients (N=64)", "value": 19, "unit": "%"}, {"measurement": "Drug-related vomiting, patients", "setting": "[5]; all patients (N=64)", "value": 14, "unit": "%"}, {"measurement": "Grade 3 QTc prolongation, drug-related", "setting": "[5]; [7]", "value": 3, "unit": "%"}, {"measurement": "Grade 3 asthenia, drug-related", "setting": "[5]; [7]", "value": 3, "unit": "%"}, {"measurement": "Grade 3 hyponatremia, drug-related", "setting": "[5]; [7]", "value": 3, "unit": "%"}, {"measurement": "Grade 3 increased ALT and/or AST, drug-related", "setting": "[5]; [7]", "value": 3, "unit": "%"}, {"measurement": "Dose delays", "setting": "[5]; all patients, mostly due to AEs", "value": 22, "unit": "patients"}, {"measurement": "Neurotoxicities leading to study drug discontinuation, patients", "setting": "[5]; during and beyond cycle 1, all patients", "value": 14, "unit": "%"}, {"measurement": "Drug-related deaths", "setting": "[5]; on study and up to 28 days after the last dose", "value": "No drug-related deaths"}, {"measurement": "Partial or complete responses (RECIST)", "setting": "advanced solid tumours [6]; all patients", "value": "No objective responses were seen; also recorded: No partial or complete responses were observed"}, {"measurement": "Best overall response of stable disease", "setting": "advanced solid tumours [6]; all patients (N=64)", "value": 25, "unit": "patients"}, {"measurement": "Prolonged stable disease (⩾6 months), patients", "setting": "advanced solid tumours [6]; all patients (N=64)", "value": 11, "unit": "%"}, {"measurement": "Stable disease as best overall response, patients", "setting": "advanced solid tumours [6]; all patients (N=64)", "value": 39, "unit": "%"}, {"measurement": "Stable disease as best overall response, patients", "setting": "advanced solid tumours [6]; twice-weekly dosing schedule (7 out of 11 patients)", "value": 64, "unit": "%"}, {"measurement": "Effects on CNS", "setting": "rats", "value": "no effects on CNS"}]}
